Consider four compounds from ChEMBL document CHEMBL4304816, “A Novel Biphenyl-based Chemotype of Retinoid X Receptor Ligands Enables Subtype and Heterodimer Preferences” (ACS Med Chem Lett, 2019).

The target in data set [1] is T1, Retinoic acid receptor RXR-beta (Homo sapiens, UniProt P28702).
T1 sequence (P28702 whole entry): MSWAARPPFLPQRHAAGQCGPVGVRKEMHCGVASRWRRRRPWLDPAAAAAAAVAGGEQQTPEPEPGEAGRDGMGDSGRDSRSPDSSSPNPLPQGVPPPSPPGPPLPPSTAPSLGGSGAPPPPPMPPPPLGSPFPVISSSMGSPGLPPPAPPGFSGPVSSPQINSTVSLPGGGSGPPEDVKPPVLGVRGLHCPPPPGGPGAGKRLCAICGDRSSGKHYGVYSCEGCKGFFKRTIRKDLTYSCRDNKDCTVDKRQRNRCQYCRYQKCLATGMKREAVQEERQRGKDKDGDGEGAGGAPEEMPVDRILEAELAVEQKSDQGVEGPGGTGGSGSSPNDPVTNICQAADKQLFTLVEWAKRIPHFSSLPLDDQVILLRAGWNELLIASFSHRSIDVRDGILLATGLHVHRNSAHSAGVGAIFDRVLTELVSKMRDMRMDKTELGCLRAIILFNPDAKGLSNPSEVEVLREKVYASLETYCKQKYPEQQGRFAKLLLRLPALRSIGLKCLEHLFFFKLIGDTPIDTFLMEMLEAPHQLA
Kind of data set: Agonist activity at Gal4-LBD fused RXRbeta (unknown origin) expressed in HEK293T cells after 14 to 16 hrs by dual-Glo luciferase assay. It is filed as cell-based. In short, it runs like this:
(§1)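 Gal4-hybrid RXRα/β/γ reporter gene assays in HEK293T cells. Fold activation is the maximal fold activation versus 0.1% DMSO.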

The target in data set [2] is T2, Retinoic acid receptor RXR-beta (Homo sapiens) (UniProt P28702).
T2 sequence (whole entry): T1 sequence (P28702 whole entry)
Nature of the data set: Agonist activity at Gal4-LBD fused RXRbeta (unknown origin) expressed in HEK293T cells assessed as fold activation after 14 to 16 hrs by dual-Glo luciferase assay relative to untreated control. The format is cell-based. In short, it runs like this:
as §1

Data set [3] has as its target T2, Retinoic acid receptor RXR-beta (Homo sapiens). Nature of the data set: Agonist activity at Gal4-LBD fused RXRbeta (unknown origin) expressed in HEK293T cells assessed as fold activation at 20 uM after 14 to 16 hrs by dual-Glo luciferase assay relative to untreated control. It is filed as cell-based. In short, it runs like this:
as §1

Data set [4] deals with T3, Retinoic acid receptor RXR-gamma (Homo sapiens, UniProt P48443).
T3 sequence (P48443 whole entry): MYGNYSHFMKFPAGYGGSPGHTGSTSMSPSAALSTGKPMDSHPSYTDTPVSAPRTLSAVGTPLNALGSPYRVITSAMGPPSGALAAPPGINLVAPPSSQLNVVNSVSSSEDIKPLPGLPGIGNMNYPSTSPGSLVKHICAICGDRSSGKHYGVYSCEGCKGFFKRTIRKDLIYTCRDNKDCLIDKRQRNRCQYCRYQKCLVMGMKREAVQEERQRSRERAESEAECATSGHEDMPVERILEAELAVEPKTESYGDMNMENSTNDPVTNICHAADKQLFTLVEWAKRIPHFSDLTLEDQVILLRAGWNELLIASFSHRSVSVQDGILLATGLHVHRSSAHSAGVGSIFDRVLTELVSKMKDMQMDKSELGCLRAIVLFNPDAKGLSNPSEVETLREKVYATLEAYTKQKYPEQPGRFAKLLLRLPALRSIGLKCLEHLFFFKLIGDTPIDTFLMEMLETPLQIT
Nature of the data set: Agonist activity at Gal4-LBD fused RXRgamma (unknown origin) expressed in HEK293T cells after 14 to 16 hrs by dual-Glo luciferase assay. It is filed as cell-based. In short, it runs like this: as §1

Data set [5] deals with T4, Retinoic acid receptor RXR-alpha (Homo sapiens, UniProt P19793).
T4 sequence (P19793 whole entry): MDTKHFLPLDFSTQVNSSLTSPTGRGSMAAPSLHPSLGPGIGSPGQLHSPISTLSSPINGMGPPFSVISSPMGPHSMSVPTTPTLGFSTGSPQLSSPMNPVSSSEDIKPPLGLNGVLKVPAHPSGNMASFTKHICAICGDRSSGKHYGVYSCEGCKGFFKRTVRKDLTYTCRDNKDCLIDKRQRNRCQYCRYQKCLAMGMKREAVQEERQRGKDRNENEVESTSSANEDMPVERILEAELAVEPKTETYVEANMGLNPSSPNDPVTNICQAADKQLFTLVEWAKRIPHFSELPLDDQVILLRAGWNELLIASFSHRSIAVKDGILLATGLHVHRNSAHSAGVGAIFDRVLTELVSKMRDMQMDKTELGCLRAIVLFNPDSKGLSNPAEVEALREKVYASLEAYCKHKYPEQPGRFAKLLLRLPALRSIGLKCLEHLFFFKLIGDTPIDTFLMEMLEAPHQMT
Nature of the data set: Agonist activity at Gal4-LBD fused RXRalpha (unknown origin) expressed in HEK293T cells after 14 to 16 hrs by dual-Glo luciferase assay. It is filed as cell-based. In short, it runs like this: as §1

Data set [6] addresses T5, Retinoic acid receptor RXR-gamma (Homo sapiens) (UniProt P48443).
T5 sequence (whole entry): T3 sequence (P48443 whole entry)
Nature of the data set: Agonist activity at Gal4-LBD fused RXRgamma (unknown origin) expressed in HEK293T cells assessed as fold activation at 20 uM after 14 to 16 hrs by dual-Glo luciferase assay relative to untreated control. It is filed as cell-based. In short, it runs like this: as §1

In data set [7] the target is T6, Retinoic acid receptor RXR-alpha (Homo sapiens) (UniProt P19793).
T6 sequence (whole entry): T4 sequence (P19793 whole entry)
Kind of data set: Agonist activity at Gal4-LBD fused RXRalpha (unknown origin) expressed in HEK293T cells assessed as fold activation after 14 to 16 hrs by dual-Glo luciferase assay relative to untreated control. It is filed as cell-based. In short, it runs like this:
as §1

The target of data set [8] is T6, Retinoic acid receptor RXR-alpha (Homo sapiens). Kind of data set: Agonist activity at Gal4-LBD fused RXRalpha (unknown origin) expressed in HEK293T cells assessed as fold activation at 20 uM after 14 to 16 hrs by dual-Glo luciferase assay relative to untreated control. The format is cell-based. In short, it runs like this: as §1
The species entered for data set [9] is Homo sapiens. Kind of data set: Agonist activity at full-length human RXR/PPARgamma expressed in HEK293T cells at 1 uM after 14 to 16 hrs by dual-glo luciferase reporter gene assay relative to untreated control. It is filed as cell-based. In short, it runs like this: (§2)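 RXR:LXR or RXR:PPARγ heterodimer reporter assay with test compound alone. Activation expressed relative to 0.1% DMSO vehicle. Three independent experiments, each in duplicate; mean reported.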

Data set [10] has as its target T5, Retinoic acid receptor RXR-gamma (Homo sapiens). Nature of the data set: Agonist activity at Gal4-LBD fused RXRgamma (unknown origin) expressed in HEK293T cells at 30 uM after 14 to 16 hrs by dual-Glo luciferase assay. It is filed as cell-based.
Data set [11] is described as follows: Agonist activity at full-length human RXR/LXR expressed in HEK293T cells at 25 uM after 14 to 16 hrs in presence of 1 uM T0901317 by dual-glo luciferase reporter gene assay relative to T0901317. As to conditions: HEK-293T, read-out: Activity. It is filed as cell-based. In short, it runs like this: (§3)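 Synergy format: the test compound was co-applied with the partner-receptor reference agonist at 1 μM, either T0901317 (RXR:LXR) or rosiglitazone (RXR:PPARγ). Relative synergistic activation was derived from three independent experiments, each in duplicate; mean reported.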
On the technique in general: In a reporter assay the amount or activity of a reporter protein is the signal.

Data set [12] in a line: Agonist activity at full-length human RXR/LXR expressed in HEK293T cells at 25 uM after 14 to 16 hrs by dual-glo luciferase reporter gene assay relative to untreated control. The format is cell-based. Particulars: HEK-293T, read-out: Activity. In short, it runs like this: as §2
For data set [13], the species on record is Homo sapiens. Kind of data set: Agonist activity at full-length human PPARgamma/RXR expressed in HEK293T cells at 25 uM after 14 to 16 hrs by dual-glo luciferase reporter gene assay relative to untreated control. The format is cell-based. In short, it runs like this: (§4)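 RXR:PPARγ heterodimer reporter assay in HEK293T cells with test compound alone. Mean relative activation is taken versus 0.1% DMSO, from three independent experiments each run in duplicate.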

The species named for data set [14] is Homo sapiens. Kind of data set: Agonist activity at full-length human PPARgamma/RXR expressed in HEK293T cells at 0.3 uM after 14 to 16 hrs in presence of 1 uM rosiglitazone by dual-glo luciferase reporter gene assay relative to rosiglitazone. It is filed as cell-based. In short, it runs like this:
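RXR:PPARγ heterodimer reporter assay run with reference PPARγ agonist rosiglitazone (1 μM) co-applied. Read-out is mean relative synergistic activation, from three independent experiments each run in duplicate.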

A short description of data set [15]: Agonist activity at full-length human RXR/LXR expressed in HEK293T cells at 0.3 uM after 14 to 16 hrs by dual-glo luciferase reporter gene assay relative to untreated control. The format is cell-based. As to conditions: HEK-293T, read-out: Activity. In short, it runs like this:
as §2

Data set [16] can be described thus: Solubility of compound at 3 mg after 24 hrs by HPLC analysis. The format is physicochemical.
The nature of data set [17]: Agonist activity at full-length human RXR/LXR expressed in HEK293T cells at 0.3 uM after 14 to 16 hrs in presence of 1 uM T0901317 by dual-glo luciferase reporter gene assay relative to T0901317. It is filed as cell-based. Particulars: HEK-293T, read-out: Activity. In short, it runs like this:
as §3

Data set [18] is filed under the species Homo sapiens. Kind of data set: Agonist activity at full-length human PPARgamma/RXR expressed in HEK293T cells at 0.3 uM after 14 to 16 hrs by dual-glo luciferase reporter gene assay relative to untreated control. The format is cell-based. In short, it runs like this: as §4

Converted amounts (≈) assume the structure as drawn. The source made the active and inactive calls. The rule behind the calls is not given here.

On to `O=C(O)c1ccc(-c2cc(Cl)cc(Cl)c2)cc1`, for which the EC50 in data set [1] was 13 µM; in data set [4], more than 30 µM; in [5], 9.3 µM. Further, the fold change (FC) in data set [2] amounted to 68; in [3], 60; in [6] it was 3; in data set [7], 38; in [8] it was 33.

`CN(CCOc1ccc(CC2SC(=O)NC2=O)cc1)c1ccccn1` (stereo not given) had an Activity in the data set filed under Homo sapiens [9] of 224%.

For the compound `O=C(O)c1cccc(-c2cc(Cl)cc(Cl)c2)c1`, the concentration giving a half-maximal response (EC50) in [1] was found to be 13.1 µM; in [5], 15.5 µM. For the same compound, the Activity entry in data set [10] was “inactive”. In addition, the activity at 25 µM in [11] stood at 42%; in data set [12], 67%. In addition, in the data set listed under Homo sapiens [13], the Activity was determined as 82%.

On to `C=C(c1ccc(C(=O)O)cc1)c1cc2c(cc1C)C(C)(C)CCC2(C)C` [BEXAROTENE], for which the Activity in the data set listed under Homo sapiens [14] was found to be 423%; in the data set listed under Homo sapiens [18], 330%. In addition, the figures for the activity at 0.3 µM in data set [15] and in [17] were 200% and 665%, respectively. In [16], the solubility at 24 h was found to be 0.3 µg/mL (≈ 0.861 µM).

By EC50 is commonly meant the concentration needed to bring the measured effect to its halfway point. High values mean weaker potency, low ones greater potency. What is called solubility is the dissolved amount per volume that the medium holds.
